According to ChEMBL document CHEMBL1124493, “Synthesis and tumor uptake of 5-82Br- and 5-131I-labeled 5-halo-1-(2-fluoro-2-deoxy-beta-D-ribofuranosyl)uracils” (J Med Chem, 1989):
Each block holds one compound with its values, some of them ahead of it.

Key:
Mus musculus [1] = experiment: Biodistribution of intravenously injected [82Br]-labeled compound in muscle of BDF1 female mice bearing subcutaneous Lewis lung carcinoma after 24 hours; type: ADME, organism-based, Muscle tissue; settings: in vivo, iv
Outline: (§1)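 Female BDF1 mice with subcutaneous Lewis lung carcinoma given an iv injection of [82Br]-labelled nucleoside, 47-130 μg carrying 20-60 kBq 82Br. Tissues were excised, weighed wet and γ-counted. Values are percent injected dose per gram of wet tissue, mean ± standard deviation of six animals, with organ-to-tumour ratios derived.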

Mus musculus [2] = experiment: Biodistribution of intravenously injected [82Br]-labeled compound in lung of BDF1 female mice bearing subcutaneous Lewis lung carcinoma after 24 hours; type: ADME, organism-based; settings: in vivo, iv; outline: as §1
Mus musculus [3] = experiment: Biodistribution of intravenously injected [82Br]-labeled compound in heart of BDF1 female mice bearing subcutaneous Lewis lung carcinoma after 0.50 hours; type: ADME, organism-based; settings: in vivo, iv, 0.5 h; outline: as §1
Mus musculus [4] = experiment: Biodistribution of intravenously injected [82Br]-labeled compound in lung of BDF1 female mice bearing subcutaneous Lewis lung carcinoma after 0.5 hours; type: ADME, organism-based; settings: in vivo, iv; outline: as §1
Mus musculus [5] = experiment: Biodistribution of intravenously injected [82Br]-labeled compound in kidney of BDF1 female mice bearing subcutaneous Lewis lung carcinoma after 2 hours; type: ADME, organism-based; settings: in vivo, iv; outline: as §1
Mus musculus [6] = experiment: Biodistribution of intravenously injected [82Br]-labeled compound in heart of BDF1 female mice bearing subcutaneous Lewis lung carcinoma after 24 hours; type: ADME, organism-based; settings: in vivo, iv; outline: as §1
Mus musculus [7] = experiment: Biodistribution of intravenously injected [82Br]-labeled compound in skin of BDF1 female mice bearing subcutaneous Lewis lung carcinoma after 0.50 hours; type: ADME, organism-based, Zone of skin; settings: in vivo, iv, 0.5 h; outline: as §1
Mus musculus [8] = experiment: Biodistribution of intravenously injected [82Br]-labeled compound in stomach of BDF1 female mice bearing subcutaneous Lewis lung carcinoma after 1 hours; type: ADME, organism-based; settings: in vivo, iv
Mus musculus [9] = experiment: Biodistribution of intravenously injected [82Br]-labeled compound in bone of BDF1 female mice bearing subcutaneous Lewis lung carcinoma after 8 hours; type: ADME, organism-based, Bone element; settings: in vivo, iv
Outline: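 82Br-labeled nucleoside given intravenously to female BDF1 mice bearing subcutaneous Lewis lung carcinoma, at 47-130 μg carrying 20-60 kBq. Mice sacrificed at each time point. Wet-weighed tissues γ-counted. Values are percent injected dose per gram wet tissue, mean ± SD, n = 6.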

Mus musculus [10] = experiment: Biodistribution of intravenously injected [82Br]-labeled compound in stomach of BDF1 female mice bearing subcutaneous Lewis lung carcinoma after 8 hours; type: ADME, organism-based; settings: in vivo, iv
Mus musculus [11] = experiment: Biodistribution of intravenously injected [82Br]-labeled compound in spleen of BDF1 female mice bearing subcutaneous Lewis lung carcinoma after 0.25 hours; type: ADME, organism-based; settings: in vivo, iv; outline: as §1
Mus musculus [12] = experiment: Biodistribution of intravenously injected [82Br]-labeled compound in kidney of BDF1 female mice bearing subcutaneous Lewis lung carcinoma after 1 hours; type: ADME, organism-based; settings: in vivo, iv; outline: as §1
Mus musculus [13] = experiment: Biodistribution of intravenously injected [82Br]-labeled compound in heart of BDF1 female mice bearing subcutaneous Lewis lung carcinoma after 1 hours; type: ADME, organism-based; settings: in vivo, iv; outline: as §1
Mus musculus [14] = experiment: Biodistribution of intravenously injected [82Br]-labeled compound in lung of BDF1 female mice bearing subcutaneous Lewis lung carcinoma after 8 hours; type: ADME, organism-based; settings: in vivo, iv; outline: as §1
Mus musculus [15] = experiment: Biodistribution of intravenously injected [82Br]-labeled compound in stomach of BDF1 female mice bearing subcutaneous Lewis lung carcinoma after 0.25 hours; type: ADME, organism-based; settings: in vivo, iv
Mus musculus [16] = experiment: Biodistribution of intravenously injected [131I]-labeled compound in spleen of BDF1 female mice bearing subcutaneous Lewis lung carcinoma after 0.25 hours; type: ADME, organism-based; settings: in vivo, iv
Outline: (§2)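 Female BDF1 mice with subcutaneous Lewis lung carcinoma given i.v. 0.5-1.8 μg of 131I-labeled nucleoside (55-110 kBq). Killed at set times. Tissues weighed wet and γ-counted. Radioactivity expressed as percent injected dose per gram wet tissue, mean ± SD of six animals.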

Mus musculus [17] = species on record: Mus musculus; experiment: Urinary iodide observed in BDF1 female mice bearing lewis lung tumor after 2-3 hr of injected [131I]-compound; type: functional, tissue-based; settings: Urine
Mus musculus [18] = species on record: Mus musculus; experiment: Other urinary compounds observed in BDF1 female mice bearing lewis lung tumor after 6-7 hr of injected [131I]-compound; type: functional, tissue-based; settings: Urine
Mus musculus [19] = experiment: Biodistribution of intravenously injected [131I]-labeled compound in liver of BDF1 female mice bearing subcutaneous Lewis lung carcinoma after 2 hours; type: ADME, organism-based; settings: in vivo, iv
Outline: (§3)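 Female BDF1 mice bearing subcutaneous Lewis lung carcinoma received a single intravenous dose of 0.5-1.8 μg of the 131I-labeled nucleoside (55-110 kBq). They were sacrificed at set times, and tissues were weighed wet and γ-counted. Activity is expressed as percent of injected dose per gram of wet tissue, given as mean ± standard deviation for six animals.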

Mus musculus [20] = experiment: Biodistribution of intravenously injected [131I]-labeled compound in spleen of BDF1 female mice bearing subcutaneous Lewis lung carcinoma after 8 hours; type: ADME, organism-based; settings: in vivo, iv; outline: as §2
Mus musculus [21] = experiment: Biodistribution of intravenously injected [131I]-labeled compound in stomach of BDF1 female mice bearing subcutaneous Lewis lung carcinoma after 2 hours; type: ADME, organism-based; settings: in vivo, iv; outline: as §2
Mus musculus [22] = experiment: Biodistribution of intravenously injected [131I]-labeled compound in skin of BDF1 female mice bearing subcutaneous Lewis lung carcinoma after 2 hours; type: ADME, organism-based, Zone of skin; settings: in vivo, iv; outline: as §2
Mus musculus [23] = experiment: Biodistribution of intravenously injected [131I]-labeled compound in stomach of BDF1 female mice bearing subcutaneous Lewis lung carcinoma after 4 hours; type: ADME, organism-based; settings: in vivo, iv; outline: as §2
Mus musculus [24] = experiment: Biodistribution of intravenously injected [131I]-labeled compound in blood of BDF1 female mice bearing subcutaneous Lewis lung carcinoma after 1 hours; type: ADME, organism-based; settings: in vivo, iv; outline: as §3
Mus musculus [25] = experiment: Biodistribution of intravenously injected [131I]-labeled compound in bone of BDF1 female mice bearing subcutaneous Lewis lung carcinoma after 24 hours; type: ADME, organism-based, Bone element; settings: in vivo, iv; outline: as §3
Mus musculus [26] = experiment: Biodistribution of intravenously injected [131I]-labeled compound in kidney of BDF1 female mice bearing subcutaneous Lewis lung carcinoma after 24 hours; type: ADME, organism-based; settings: in vivo, iv; outline: as §3
Mus musculus [27] = experiment: Biodistribution of intravenously injected [131I]-labeled compound in liver of BDF1 female mice bearing subcutaneous Lewis lung carcinoma after 0.50 hours; type: ADME, organism-based; settings: in vivo, iv, 0.5 h; outline: as §3
Mus musculus [28] = experiment: Biodistribution of intravenously injected [131I]-labeled compound in liver of BDF1 female mice bearing subcutaneous Lewis lung carcinoma after 1 hours; type: ADME, organism-based; settings: in vivo, iv; outline: as §3
Mus musculus [29] = experiment: Biodistribution of intravenously injected [131I]-labeled compound in tumor of BDF1 female mice bearing subcutaneous Lewis lung carcinoma after 2 hours; type: ADME, organism-based; settings: in vivo, iv; outline: as §2
Mus musculus [30] = experiment: Biodistribution of intravenously injected [131I]-labeled compound in skin of BDF1 female mice bearing subcutaneous Lewis lung carcinoma after 4 hours; type: ADME, organism-based, Zone of skin; settings: in vivo, iv; outline: as §2
Mus musculus [31] = species on record: Mus musculus; experiment: Urinary [131I]5-iodouracil observed in BDF1 female mice bearing lewis lung tumor after 0-0.5 hr of injected [131I]-compound; type: functional, tissue-based; settings: Urine
Mus musculus [32] = experiment: Biodistribution of intravenously injected [131I]-labeled compound in liver of BDF1 female mice bearing subcutaneous Lewis lung carcinoma after 24 hours; type: ADME, organism-based; settings: in vivo, iv; outline: as §3
Mus musculus [33] = experiment: Biodistribution of intravenously injected [131I]-labeled compound in lung of BDF1 female mice bearing subcutaneous Lewis lung carcinoma after 0.25 hours; type: ADME, organism-based; settings: in vivo, iv; outline: as §3
Mus musculus [34] = experiment: Biodistribution of intravenously injected [131I]-labeled compound in heart of BDF1 female mice bearing subcutaneous Lewis lung carcinoma after 1 hours; type: ADME, organism-based; settings: in vivo, iv; outline: as §3

Injected dose/g (Mus musculus [1]): 0.09%
Injected dose/g (Mus musculus [2]): 0.35%
Injected dose/g (Mus musculus [3]): 0.76%
Injected dose/g (Mus musculus [4]): 0.91%
Injected dose/g (Mus musculus [5]): 0.71%
Injected dose/g (Mus musculus [6]): 0.48%
Injected dose/g (Mus musculus [7]): 0.72%
Injected dose/g (Mus musculus [8]): 0.5%
Injected dose/g (Mus musculus [9]): 0.23%
Injected dose/g (Mus musculus [10]): 0.53%
Injected dose/g (Mus musculus [11]): 1.06%
Injected dose/g (Mus musculus [12]): 1.12%
Injected dose/g (Mus musculus [13]): 0.44%
Injected dose/g (Mus musculus [14]): 0.46%
Injected dose/g (Mus musculus [15]): 1.29%
Compound: O=c1[nH]c(=O)n([C@H]2O[C@@H](CO)[C@H](O)[C@H]2F)cc1Br

Injected dose/g (Mus musculus [16]): 3.2%
Injected dose/g (Mus musculus [19]): 2.8%
Injected dose/g (Mus musculus [20]): 1%
Injected dose/g (Mus musculus [21]): 4%
Injected dose/g (Mus musculus [22]): 3.2%
Injected dose/g (Mus musculus [23]): 5.7%
Injected dose/g (Mus musculus [24]): 13.3%
Injected dose/g (Mus musculus [25]): 0.07%
Injected dose/g (Mus musculus [26]): 0.14%
Injected dose/g (Mus musculus [27]): 4.6%
Injected dose/g (Mus musculus [28]): 3.6%
Injected dose/g (Mus musculus [29]): 3.8%
Injected dose/g (Mus musculus [30]): 3.5%
Injected dose/g (Mus musculus [32]): 0.1%
Injected dose/g (Mus musculus [33]): 7.9%
Injected dose/g (Mus musculus [34]): 5.8%
Compound: O=c1[nH]c(=O)n([C@@H]2O[C@H](CO)[C@@H](O)[C@H]2F)cc1I
Radioactive constituents (Mus musculus [17]): 13.7%
Radioactive constituents (Mus musculus [18]): 0%
Radioactive constituents (Mus musculus [31]): 1.8%
